Biological target: Recombinant angiotensin converting enzyme 2 (rACE2) (Homo sapiens, UniProt Q9BYF1)
Assay: ACE2 proteolysis assay of pyr‐1‐apelin‐13 and APLN analogues
Format: in vitro ADME
Settings: rACE2 in Tris buffer pH 8.0; HPLC coupled with MALDI‐TOF; Figures S8 and S9
Summary of the method: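 Quenched with 100 mmol/L EDTA pH 7.0. C18 reverse-phase HPLC, 10–45% acetonitrile/0.1% TFA, detection at 220 nm. Hydrolysis taken from substrate and product peak areas; masses confirmed by MALDI-TOF.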

Sequence of Recombinant angiotensin converting enzyme 2 (rACE2) (Q9BYF1 18-805): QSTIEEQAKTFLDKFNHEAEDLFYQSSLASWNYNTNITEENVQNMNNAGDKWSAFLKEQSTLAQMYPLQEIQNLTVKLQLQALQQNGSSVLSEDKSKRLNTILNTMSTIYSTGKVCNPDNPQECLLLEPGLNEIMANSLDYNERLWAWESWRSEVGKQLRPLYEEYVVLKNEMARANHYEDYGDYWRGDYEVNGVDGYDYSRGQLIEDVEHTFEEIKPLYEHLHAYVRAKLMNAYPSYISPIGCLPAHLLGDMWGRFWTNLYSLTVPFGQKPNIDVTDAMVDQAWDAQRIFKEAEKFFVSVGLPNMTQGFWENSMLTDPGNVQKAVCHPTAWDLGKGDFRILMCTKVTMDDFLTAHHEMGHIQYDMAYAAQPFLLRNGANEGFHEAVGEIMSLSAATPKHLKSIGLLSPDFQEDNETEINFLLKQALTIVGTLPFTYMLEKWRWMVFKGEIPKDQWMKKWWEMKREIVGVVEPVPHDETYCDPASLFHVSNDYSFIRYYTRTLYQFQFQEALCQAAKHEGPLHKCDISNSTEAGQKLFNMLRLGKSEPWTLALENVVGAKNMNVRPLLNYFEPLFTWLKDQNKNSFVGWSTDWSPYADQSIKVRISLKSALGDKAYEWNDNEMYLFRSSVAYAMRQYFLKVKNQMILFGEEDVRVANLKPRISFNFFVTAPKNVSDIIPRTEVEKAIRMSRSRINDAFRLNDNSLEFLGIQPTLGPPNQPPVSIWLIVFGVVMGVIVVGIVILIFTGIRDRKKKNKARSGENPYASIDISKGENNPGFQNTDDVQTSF

## pyr‐1‐apelin‐13 (QRPRLSHKGPMPF; Apelin-13 N-terminal pyroglutamate; UniProt Q9ULZ1 65-77, looked up, fragment)
  susceptibility to ACE2‐mediated proteolysis (result in words): efficient ACE2‐mediated cleavage

Reference: publication PMC3828798 (Journal of the American Heart Association: Cardiovascular …, 2013)
